In general, Tmax refers to the time from dosing to the highest level. A word on the inhibition: it is the percentage by which the read-out fell short of the control.

Calls of active or inactive are those of the source. The calls are words filed in the database; no cut-off is given here.

In data set [1] the target is T1, Nucleotide-binding oligomerization domain-containing protein 2 (Homo sapiens, UniProt Q9HC29). Description: Inhibition of MDP-induced human NOD2 signaling expressed in HEK-Blue cells preincubated for 3 hrs followed by MDP-stimulation for 20 hrs by spectrophotometry based SEAP reporter gene assay. It counts as cell-based.
Data set [2] deals with T1, Nucleotide-binding oligomerization domain-containing protein 2. Description: Activation of human NOD2 signaling expressed in HEK-Blue cells incubated for 3 hrs by spectrophotometry based SEAP reporter gene assay. It counts as cell-based. A general note: In a reporter assay the amount or activity of a reporter protein is the signal.
In data set [3] the test system is Lewis lung carcinoma cell line. Description: Antitumor activity against mouse LLC cells implanted in iv dosed C57BL/6N mouse assessed as tumor growth inhibition. It counts as functional, organism-based.
Data set [4] can be described thus: Cytotoxicity against HEK-Blue cells expressing human NOD2 assessed as reduction in cell growth at 1.5625 to 50000 nM incubated for 3 hrs by SRB assay. The format is cell-based. The conditions noted are these: 50 µM. In general terms: In SRB staining, fixed cells bind dye roughly in proportion to their protein.
Data set [5] can be described thus: Cytotoxicity against HEK-Blue cells expressing human NOD2 assessed as reduction in cell growth at 1.5625 to 50000 nM preincubated for 3 hrs followed by MDP-stimulation for 20 hrs by SRB assay. It counts as cell-based. The conditions noted are these: 50 µM.
Data set [6] can be described thus: Cmax in tumor of LLC tumor bearing C57BL/6N mouse at 30 mg/kg, iv by LC-MS/MS analysis. The note with it: in vivo. Details: dose 30 mg/kg, route intravenous. It counts as ADME, organism-based, Neoplasm. In short, it runs like this: (§1)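 LLC tumor-bearing mice received a single iv injection at 30 mg/kg; tumor tissue was sampled over time and assayed for intact conjugate and its metabolites PTX and MDA-linker. Tmax in h and Cmax in nmol/g tumor were reported, n=5 mice.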

The nature of data set [7]: AUC (0 to t) in tumor of LLC tumor bearing C57BL/6N mouse at 30 mg/kg, iv up to 24 hrs by LC-MS/MS analysis. The format is ADME, organism-based, Neoplasm. The note with it: in vivo. The essentials: as §1
A short description of data set [8]: Tmax in tumor of LLC tumor bearing C57BL/6N mouse assessed as paclitaxel level at 30 mg/kg, iv by LC-MS/MS analysis. It counts as ADME, organism-based, Neoplasm. The conditions noted are these: in vivo. The essentials: as §1
A short description of data set [9]: Cmax in tumor of LLC tumor bearing C57BL/6N mouse assessed as paclitaxel level at 30 mg/kg, iv by LC-MS/MS analysis. The format is ADME, organism-based, Neoplasm. Further details: dose 30 mg/kg, route intravenous. The note with it: in vivo. The essentials:
as §1

The nature of data set [10]: AUC (0 to t) in tumor of LLC tumor bearing C57BL/6N mouse assessed as paclitaxel level at 30 mg/kg, iv up to 24 hrs by LC-MS/MS analysis. The format is ADME, organism-based, Neoplasm. The conditions noted are these: in vivo. In short, it runs like this: as §1
Data set [11] can be described thus: Tmax in tumor of LLC tumor bearing C57BL/6N mouse assessed as MDA-linker level at 30 mg/kg, iv by LC-MS/MS analysis. The format is ADME, organism-based, Neoplasm. The conditions noted are these: in vivo. In short, it runs like this: as §1
A short description of data set [12]: Cmax in tumor of LLC tumor bearing C57BL/6N mouse assessed as MDA-linker level at 30 mg/kg, iv by LC-MS/MS analysis. The note with it: in vivo. Details: dose 30 mg/kg, route intravenous. It counts as ADME, organism-based, Neoplasm. The essentials:
as §1

Data set [13] can be described thus: AUC (0 to t) in tumor of LLC tumor bearing C57BL/6N mouse assessed as MDA-linker level at 30 mg/kg, iv up to 24 hrs by LC-MS/MS analysis. It counts as ADME, organism-based, Neoplasm. The conditions noted are these: in vivo. The essentials:
as §1

Data set [14] in a line: Cytotoxicity against HEK-Blue cells expressing human NOD2 assessed as reduction in cell growth at 0.3125 to 10000 nM incubated for 3 hrs by SRB assay. The format is cell-based. The note with it: 10 µM.
Data set [15] addresses T1, Nucleotide-binding oligomerization domain-containing protein 2. The data set can be described thus: Inhibition of NOD2 signaling in human PBMC derived macrophages assessed as inhibition of MDP-induced IL-6 mRNA expression at 1 to 10 uM preincubated for 1 hr followed by MDP-stimulation for 90 mins by RT-PCR method.
Data set [16] has the same target. Description: Inhibition of MDP-stimulated human NOD2 activation expressed in HEK-Blue cells assessed as reduction in NOD2-mediated MAPK signaling by measuring decrease in phosphorylated p38 level preincubated for 1 hr followed by MDP-stimulation for 1 hr by Western blot method. The format is cell-based. (In western blotting, separated proteins are transferred to a membrane and probed.)

The target is the same in data set [17]. Description: Inhibition of MDP-stimulated human NOD2 activation expressed in HEK-Blue cells assessed as reduction in NOD2-mediated NF-kB signaling by measuring decrease in phosphorylated RIP2 level preincubated for 1 hr followed by MDP-stimulation for 1 hr by Western blot method. It counts as cell-based.
For data set [18] the target is unchanged. Description: Inhibition of MDP-stimulated human NOD2 activation expressed in HEK-Blue cells assessed as reduction in NOD2-mediated MAPK signaling by measuring decrease in phosphorylated ERK1/2 level preincubated for 1 hr followed by MDP-stimulation for 1 hr by Western blot method. The format is cell-based.
The target is the same in data set [19]. The data set can be described thus: Inhibition of MDP-stimulated human NOD2 activation expressed in HEK-Blue cells assessed as reduction in NOD2-mediated MAPK signaling by measuring decrease in phosphorylated JNK level preincubated for 1 hr followed by MDP-stimulation for 1 hr by Western blot method. The format is cell-based.
Data set [20] has the same target. Description: Inhibition of MDP-stimulated human NOD2 activation expressed in HEK-Blue cells assessed as reduction in NOD2-mediated NF-kB signaling by measuring decrease in IkBalpha level preincubated for 1 hr followed by MDP-stimulation for 1 hr by Western blot method. It counts as cell-based.
Data set [21] shares this target. Description: Inhibition of MDP-stimulated NOD2 activation in human PBMC derived macrophages assessed as reduction in NOD2-mediated NF-kB signaling by measuring decrease in phosphorylated RIP2 level preincubated for 1 hr followed by MDP-stimulation for 1 hr by Western blot method.
Data set [22] shares this target. The data set can be described thus: Inhibition of MDP-stimulated NOD2 activation in human PBMC derived macrophages assessed as reduction in NOD2-mediated MAPK signaling by measuring decrease in phosphorylated ERK1/2 level preincubated for 1 hr followed by MDP-stimulation for 1 hr by Western blot method.
The target is the same in data set [23]. The data set can be described thus: Inhibition of MDP-stimulated NOD2 activation in human PBMC derived macrophages assessed as reduction in NOD2-mediated MAPK signaling by measuring decrease in phosphorylated p38 level preincubated for 1 hr followed by MDP-stimulation for 1 hr by Western blot method.
Data set [24] has the same target. Description: Inhibition of MDP-stimulated NOD2 activation in human PBMC derived macrophages assessed as reduction in NOD2-mediated MAPK signaling by measuring decrease in phosphorylated JNK level preincubated for 1 hr followed by MDP-stimulation for 1 hr by Western blot method.
For data set [25] the target is unchanged. The data set can be described thus: Inhibition of MDP-stimulated NOD2 activation in human PBMC derived macrophages assessed as reduction in NOD2-mediated NF-kB signaling by measuring decrease in IkBalpha level preincubated for 1 hr followed by MDP-stimulation for 1 hr by Western blot method.
Data set [26] concerns the target Receptor-interacting serine/threonine-protein kinase 2 (Homo sapiens) (UniProt O43353). The data set can be described thus: Inhibition of recombinant human N-terminal GST-tagged RIP2 (1 to 299 residues) expressed in baculovirus infected Sf9 cells at 10 uM using MBP as substrate incubated for 60 mins in presence of ATP by ADP-Glo assay.
Data set [27] has as its target T1, Nucleotide-binding oligomerization domain-containing protein 2. The data set can be described thus: Inhibition of His-tagged and FLAG-tagged NOD2 (unknown origin) self-oligomerization expressed in HEK293T cells at 10 uM preincubated for 1 hr followed by MDP stimulation for 15 mins by co-immunoprecipitation assay. The format is cell-based.
For data set [28] the target is unchanged. Description: Inhibition of MDP-induced human NOD2 signaling expressed in HEK-Blue cells at 10 uM preincubated for 3 hrs followed by MDP-stimulation for 20 hrs by spectrophotometry based SEAP reporter gene assay relative to control. It counts as cell-based.
Data set [29] concerns Lewis lung carcinoma cell line. Description: Potentiation of paclitaxel-induced antitumor activity against mouse LLC cells implanted in C57BL/6N mouse assessed as reduction in tumor weight at 30 mg/kg, iv administered once in every two days and paclitaxel treatment once in every four days measured 4 weeks after implantation. The format is functional, organism-based.
The subject of data set [30] is Lewis lung carcinoma cell line. The data set can be described thus: Potentiation of paclitaxel-induced antitumor activity against mouse LLC cells implanted in C57BL/6N mouse assessed as inhibition of lung tumor metastasis at 30 mg/kg, iv administered once in every two days and paclitaxel treatment once in every four days measured 4 weeks after implantation relative to control. The format is functional.

For data set [31], the system named is Lewis lung carcinoma cell line. The data set can be described thus: Antitumor activity against mouse LLC cells implanted in C57BL/6N mouse assessed as inhibition of lung tumor metastasis at 30 mg/kg, iv administered once in every two days measured 4 weeks after implantation. The format is functional, organism-based.
Data set [32] relates to Lewis lung carcinoma cell line. Description: Antitumor activity against mouse LLC cells implanted in C57BL/6N mouse assessed as reduction in tumor weight at 30 mg/kg, iv administered once in every two days measured 4 weeks after implantation. The format is functional, organism-based.
Data set [33] in a line: Cytotoxicity against HEK-Blue cells expressing human NOD2 assessed as reduction in cell growth at 0.3125 to 10000 nM preincubated for 3 hrs followed by MDP-stimulation for 20 hrs by SRB assay. The note with it: 10 µM. It counts as cell-based.

T1 sequence (Q9HC29 whole entry, the tested form may be a part): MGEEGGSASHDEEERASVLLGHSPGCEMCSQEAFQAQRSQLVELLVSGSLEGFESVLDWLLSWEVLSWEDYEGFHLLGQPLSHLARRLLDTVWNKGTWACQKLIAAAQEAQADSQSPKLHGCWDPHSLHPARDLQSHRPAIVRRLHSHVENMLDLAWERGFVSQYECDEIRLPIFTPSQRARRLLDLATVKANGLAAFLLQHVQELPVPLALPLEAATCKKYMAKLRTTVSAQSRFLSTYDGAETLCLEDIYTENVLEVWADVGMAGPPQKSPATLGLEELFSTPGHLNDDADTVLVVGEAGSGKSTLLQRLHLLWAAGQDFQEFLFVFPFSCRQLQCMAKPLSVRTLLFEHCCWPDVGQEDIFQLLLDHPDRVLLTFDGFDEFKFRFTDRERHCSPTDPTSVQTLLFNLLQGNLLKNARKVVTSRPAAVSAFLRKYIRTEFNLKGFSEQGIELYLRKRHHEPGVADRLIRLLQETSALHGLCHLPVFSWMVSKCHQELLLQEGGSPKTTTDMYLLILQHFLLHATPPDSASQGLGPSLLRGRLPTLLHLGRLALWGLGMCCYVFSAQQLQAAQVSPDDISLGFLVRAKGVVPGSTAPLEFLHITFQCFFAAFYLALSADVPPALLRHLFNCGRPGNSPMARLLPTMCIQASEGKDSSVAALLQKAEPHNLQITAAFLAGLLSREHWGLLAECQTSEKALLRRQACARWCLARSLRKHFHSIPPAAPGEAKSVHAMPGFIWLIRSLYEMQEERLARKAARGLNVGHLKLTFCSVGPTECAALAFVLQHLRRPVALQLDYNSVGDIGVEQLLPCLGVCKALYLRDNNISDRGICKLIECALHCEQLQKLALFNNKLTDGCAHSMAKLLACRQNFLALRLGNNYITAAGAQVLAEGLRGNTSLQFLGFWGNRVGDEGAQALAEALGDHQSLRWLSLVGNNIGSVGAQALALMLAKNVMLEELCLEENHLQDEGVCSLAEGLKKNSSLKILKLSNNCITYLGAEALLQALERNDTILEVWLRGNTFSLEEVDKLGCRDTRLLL
Sequence of Receptor-interacting serine/threonine-protein kinase 2 (Homo sapiens) (O43353 whole entry, the tested form may be a part): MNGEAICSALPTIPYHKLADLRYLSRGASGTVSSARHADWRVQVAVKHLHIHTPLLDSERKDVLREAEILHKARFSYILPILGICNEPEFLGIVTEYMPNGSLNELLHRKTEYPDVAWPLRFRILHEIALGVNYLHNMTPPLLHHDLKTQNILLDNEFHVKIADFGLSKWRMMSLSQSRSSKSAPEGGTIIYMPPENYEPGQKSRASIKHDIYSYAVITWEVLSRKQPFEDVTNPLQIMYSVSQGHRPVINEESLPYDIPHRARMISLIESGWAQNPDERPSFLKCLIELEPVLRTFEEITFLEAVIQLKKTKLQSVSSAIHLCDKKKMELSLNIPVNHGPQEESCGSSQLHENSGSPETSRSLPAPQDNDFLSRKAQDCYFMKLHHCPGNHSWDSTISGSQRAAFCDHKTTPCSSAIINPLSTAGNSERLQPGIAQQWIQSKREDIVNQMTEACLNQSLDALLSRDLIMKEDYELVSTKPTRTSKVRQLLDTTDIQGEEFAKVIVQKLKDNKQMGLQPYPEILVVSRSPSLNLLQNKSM

Regarding `C[C@H](NC(=O)/C=C/c1ccc(Cl)cc1)C(=O)N[C@H](CCC(=O)N[C@@H](CCCCNC(=O)CCC(=O)O)C(N)=O)C(N)=O`, the “inhibition activity call (active/not active)” value in data set [1] was “inactive”. For the same compound, the outcome in [2] was inactive. Moreover, the TGI result in data set [3] was “inactive”. Besides, the Activity entry in data set [4] and in data set [5] was “Non-Toxic” in each case.

Take `CC(=O)O[C@H]1C(=O)[C@@]2(C)[C@H]([C@H](OC(=O)c3ccccc3)[C@]3(O)C[C@H](OC(=O)[C@H](OC(=O)CCC(=O)NCCCC[C@H](NC(=O)CC[C@@H](NC(=O)[C@H](C)NC(=O)/C=C/c4ccc(Cl)cc4)C(N)=O)C(N)=O)[C@@H](NC(=O)c4ccccc4)c4ccccc4)C(C)=C1C3(C)C)[C@]1(OC(C)=O)CO[C@@H]1C[C@@H]2O`: the Cmax in data set [6] was found to be 15.39 nmol/g; in [9], 5.83 nmol/g; in data set [12], 1.01 nmol/g. Moreover, the AUCt amounted to 211.02 nmol·h/g in [7], 89.63 nmol·h/g in data set [10] and 16.27 nmol·h/g in [13]. The Tmax in data set [8] was determined as 12 h; in [11], 10.4 h.

As for `CC(=O)O[C@H]1C(=O)[C@@]2(C)[C@H]([C@H](OC(=O)c3ccccc3)[C@]3(O)C[C@H](OC(=O)[C@H](OCCC(=O)NCCCC[C@H](NC(=O)CC[C@@H](NC(=O)[C@H](C)NC(=O)/C=C/c4ccc(Cl)cc4)C(N)=O)C(N)=O)[C@@H](NC(=O)c4ccccc4)c4ccccc4)C(C)=C1C3(C)C)[C@]1(OC(C)=O)CO[C@@H]1C[C@@H]2O`, in data set [1], the “inhibition activity call (active/not active)” value is “Active”. Besides, the Activity entry in data set [14] and in data set [33] was “Non-Toxic” each time. For the same compound, the inhibition result in data set [15] and in data set [27] was “Active” each time. The inhibition entry in [16], in [17], in [18], in [19], in data set [20] and in data set [21] was “Dose-dependent effect” each time. The inhibition result in [22] is “Dose-dependent effect”; in data set [23] it was “Dose-dependent effect”; in data set [24] it was “Dose-dependent effect”; in [25], “Dose-dependent effect”; in data set [28], 50%. Also, the inhibition entry in [26] and in [31] was “inactive” each time. Moreover, the TGI entry in data set [29] is “Active”. Also, the “fold change (FC)” value in [30] is given as 2. Also, in data set [32], the TGI result was “inactive”.

For the origin of these results see ChEMBL document CHEMBL3992526, “Antagonizing NOD2 Signaling with Conjugates of Paclitaxel and Muramyl Dipeptide Derivatives Sensitizes Paclitaxel Therapy and Significantly Prevents Tumor Metastasis” (J Med Chem, 2017).
